# How the values were obtained:
# [1] = test system: healthy rats; assay: MMB treatment of healthy rats; type: in vivo, rat
# [2] = test system: patients; settings: clinical studies ref 18, 20; cited from earlier work
# [3] = test system: FPN1 protein in RAW 264.7 cells; type: cell-based, murine; settings: RAW 264.7, FeCl3 50 μM 20 h, hepcidin 1 μg/mL + MMB 10 nM-1 μM 6 h
# How it was run: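 RAW 264.7 cells were cultured in DMEM with 10% FCS, 1% penicillin/streptomycin and 2 mM glutamine at 37°C and 5% CO2. FeCl3 (50 μM, 20 h) induced FPN1. Cells then received hepcidin (1 μg/mL) alone or with test compound (10, 100, 500 nM, 1 μM) for another 6 h. Untreated cells were controls. FPN1 was measured by western blot and densitometry, normalized to β-actin, n = 3 per group.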
# [4] = molecular target: T1, ACVR1 (ALK2) (Homo sapiens, UniProt Q04771); assay: SelectScreen LanthaScreen Eu Kinase Binding Assay
# T1 sequence (Q04771 21-509): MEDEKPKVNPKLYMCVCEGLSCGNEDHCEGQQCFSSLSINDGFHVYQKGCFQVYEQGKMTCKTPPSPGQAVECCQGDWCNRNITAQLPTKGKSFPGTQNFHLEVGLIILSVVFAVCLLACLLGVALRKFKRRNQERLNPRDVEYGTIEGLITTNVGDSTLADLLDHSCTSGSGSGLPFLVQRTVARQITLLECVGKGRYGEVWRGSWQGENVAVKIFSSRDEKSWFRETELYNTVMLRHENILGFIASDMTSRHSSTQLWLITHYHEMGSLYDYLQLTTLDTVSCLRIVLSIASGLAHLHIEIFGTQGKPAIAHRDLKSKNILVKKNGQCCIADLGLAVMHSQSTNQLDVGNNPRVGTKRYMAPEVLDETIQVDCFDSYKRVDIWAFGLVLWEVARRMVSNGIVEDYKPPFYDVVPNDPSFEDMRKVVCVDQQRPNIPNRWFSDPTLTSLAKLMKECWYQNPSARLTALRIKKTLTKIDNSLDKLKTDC
# [5] = test system: BMP6-pSMAD1/5/8 in HepG2 cells; assay: BMP6-induced phosphorylation of SMAD1/5/8 in HepG2 cells, western blot; type: cell-based; settings: HepG2, 10 ng/mL BMP6 30 min, cpd added 2 hours before
# How it was run: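 HepG2 cells were grown in EMEM with 10% FCS and 1% penicillin/streptomycin. Test compound was added 2 h before stimulation with BMP6 (10 ng/mL, 30 min). pSMAD1/5/8 was detected by western blot with HRP secondary antibodies, using β-actin as loading control. Results are percent of pSMAD1/5/8 induction normalized to vehicle-treated cells, n = 5, mean ± SEM.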
# [6] = test system: ACD rats; assay: PG-APS-induced rat model of anemia of chronic disease; type: in vivo
# How it was run: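 Female Lewis rats on standard diet (180 mg iron/kg) were made anemic by intraperitoneal PG-APS. From 2 weeks after PG-APS they received test compound 25 mg/kg or vehicle once daily for 3 days up to 21 days. Hb and RBC were counted on a Vet-ABC analyzer. Serum iron was measured by QuantiChrom kit. Spleen FPN1 was measured by western blot (n = 4). Liver Inhibin BB mRNA was measured by TaqMan RT-PCR on 4 μg of guanidinium-phenol-extracted RNA. Time points were compared by unpaired t test.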
# [7] = test system: IL-6-pSTAT3 in HepG2 cells; assay: IL-6-induced phosphorylation of STAT3 in HepG2 cells, western blot; type: cell-based; settings: HepG2, 10 ng/mL IL-6 20 min
# How it was run: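 Western blot for pSTAT3 in HepG2 cells (EMEM, 10% FCS, 1% penicillin/streptomycin) after 20 min of 10 ng/mL IL-6, with test compound present. β-actin served as loading control. Values are percent of pSTAT3 induction relative to vehicle-treated cells, n = 2, mean ± SEM.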
# [8] = healthy rats, 5, 10 or 25 mg/kg
# [9] = healthy rats, any MMB dose, 3 days
# [10] = ACD rats, 25 mg/kg once daily, days 14 and 21, vs vehicle
# [11] = ACD rats, 5, 10 or 25 mg/kg for 3 days, hepatic nuclear extracts
# [12] = ACD rats, 5, 10 or 25 mg/kg once daily for 3 days
# [13] = ACD rats, 5, 10 or 25 mg/kg, 3 weeks, FACS
structure (smiles),measurement,setting,value
"N#CCNC(=O)c1ccc(-c2ccnc(Nc3ccc(N4CCOCC4)cc3)n2)cc1 [MMB, momelotinib]",erythropoietic / circulating iron effects in healthy rats,[1]; [8],did not induce any of these effects
same,pSMAD1/5/8 protein levels,[1]; [8],not affected
same,pSTAT3 protein levels,[1]; [8],not affected
same,FPN1 protein levels in the spleen,[1]; [9],no changes
same,Hamp mRNA expression in the liver,[1]; [9],no changes
same,serum iron levels,[1]; [9],no changes
same,patients who experienced grade 3 or 4 anemia,[2],3%
same,effect on FPN1 protein expression in presence of hepcidin,[3],no effect
same,IC50,[4],8.4 nM
same,inhibition of BMP6-pSMAD1/5/8 signaling,[5],inhibited
same,mean corpuscular Hb,"[6]; ACD rats, 25 mg/kg once daily",increase
same,mean corpuscular volume,"[6]; ACD rats, 25 mg/kg once daily",increase
same,neutrophil count,"[6]; ACD rats, 25 mg/kg once daily",reductions
same,white blood cell count,"[6]; ACD rats, 25 mg/kg once daily",reductions
same,Hb concentrations,[6]; [10],significant increase
same,RBC count,[6]; [10],significant increase
same,FPN1 expression in the spleen,"[6]; ACD rats, 25 mg/kg, 3 days",increase
same,ferritin protein levels in the spleen,"[6]; ACD rats, 25 mg/kg, 3 days",decreased
same,circulating iron concentrations,"[6]; ACD rats, 25 mg/kg, up to 21 days",increase
same,Inhibin BB mRNA levels in the liver,"[6]; ACD rats, 5, 10 or 25 mg/kg for 3 days",decreased
same,pSMAD1/5/8 in the livers,[6]; [11],dose-dependent reduction
same,pSTAT3 in the livers,[6]; [11],dose-dependent reduction
same,liver Hamp mRNA expression,[6]; [12],reduced
same,serum hepcidin levels,[6]; [12],dose-dependent decrease
same,serum iron,[6]; [12],dose-dependent increase
same,numbers of mature RBCs in bone marrow,[6]; [13],dose-dependent increase
same,numbers of reticulocytes in bone marrow,[6]; [13],dose-dependent increase
same,splenic IL-6 cytokine mRNA levels,"[6]; ACD rats, 3 days, especially at 25 mg/kg",modulated
same,inhibition of IL-6-pSTAT3 signaling,[7],inhibited
"N#CC[C@H](C1CCCC1)n1cc(-c2ncnc3[nH]ccc23)cn1 [RUX, ruxolitinib, reference compound]",patients who experienced grade 3 or 4 anemia,[2],45.2%
same,inhibitory activity in type I BMPR kinase / TGFBR1 binding assays,"[4]; ACVR1/ALK2, BMPR1a/ALK3 and TGFBR1/ALK5 assays",no relevant inhibitory activity
same,inhibition of BMP6-pSMAD1/5/8 signaling,[5],not BMP6-pSMAD1/5/8
same,inhibition of IL-6-pSTAT3 signaling,[7],blocked

# Reference: article PMC5693322 (Blood, 2017)
